NS3 helicase inh: HCV NS3 helicase inhibition. NS3 helicase DNA unwinding, Cy5 molecular beacon fluorescence. AID 1800. inhibition, % at 10.9 µM. actives 0.56% (n = 290,000);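 active = inhibition above the mean of all tested compounds plus 3 SD, set per campaign, cut at about 35% in these data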
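Compound dosing – single dose, 10.9 µM nominal final, DMSO 0.8% final · System – NS3 helicase fragment of HCV · Buffer or medium – MOPS pH 6.5, MgCl2, DTT, Tween20, BSA · Signal – Cy5 beacon fluorescence read at start and 1 h · Also added – annealed dual-labelled DNA beacon duplex, ATP-started · Schedule – 1 h at 25 °C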
UBC9 SUMO inh: blocks human SUMOylation mediated by UBC9; P63279; HTRF SUMOylation assay, SAE1/SAE2 + UBC9, in vitro; inhibition, % at 35 µM; actives 0.36% (n = 290,000); AID 2006; in the data active = inhibition above about 50%, passing the limit was not always enough
Target sequence (P63279 whole entry, looked up): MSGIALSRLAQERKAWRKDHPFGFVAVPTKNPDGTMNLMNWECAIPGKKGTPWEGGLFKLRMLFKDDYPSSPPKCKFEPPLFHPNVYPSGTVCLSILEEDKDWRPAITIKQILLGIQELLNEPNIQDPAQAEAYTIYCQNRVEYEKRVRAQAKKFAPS
VIM-2 inhibitor: blocks Pseudomonas aeruginosa VIM-2 metallo-beta-lactamase | actives 0.89% (n = 290,000) | AID 1527 | purified VIM-2, nitrocefin hydrolysis, epi-absorbance fluorescence | inhibition, % at 5.6 µM;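 active = inhibition above the mean of all tested compounds plus 3 SD, cutoff set per screening run, cut at about 7.5% in these data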;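 note: red hydrolysis product quenches plate fluorescence so inhibitors raise well fluorescence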
DNA FID counter-1: fluorescent intercalator displacement, NS3 helicase counter-screen; actives 0.17% (n = 290,000); inhibition, % at 7.9 µM; DNA fluorescent intercalator displacement, fluorescence; AID 1845;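 note: higher means more ethidium bromide displaced from hairpin DNA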
IMP-1 inh: inhibitors of Pseudomonas aeruginosa IMP-1 metallo-beta-lactamase | inhibition, % at 5.6 µM | actives 0.45% (n = 290,000) | purified IMP-1, nitrocefin hydrolysis, epi-absorbance fluorescence | AID 1556;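 active = inhibition above the mean plus 3 SD of all compounds in the same screening run, cut at about 4.5% in these data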
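System: purified IMP-1; amount: IMP-1 0.2 nM before substrate addition; compound: single dose, 5.6 µM; times: 25 °C, 15 min preincubation, 25 min reaction; signal: Epi-absorbance via hydrolysed-nitrocefin quenching of white-plate fluorescence, 480/530 nm, EDTA stop; benchmarks: DMSO with and without IMP-1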
NS3 helicase cf: confirmation of Hepatitis C virus NS3 helicase inhibitors | NS3 helicase DNA unwinding, Cy5 molecular beacon fluorescence | shares compounds with NS3 helicase inh | AID 1943 | inhibition, % at 10.9 µM | actives 31% (n = 1,600);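 active = inhibition above the mean of all tested compounds plus 3 SD, cutoff set per campaign, cut at about 36% in these data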
DNA FID counter-2: intercalator displacement, NS3 helicase counter-screen. AID 1945. inhibition, % at 7.9 µM. DNA fluorescent intercalator displacement, fluorescence. shares compounds with NS3 helicase inh. actives 4% (n = 1,600);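 note: higher means more displacement of ethidium bromide from the DNA hairpin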
DNA FID DR: displaces fluorescent intercalator from DNA, HCV helicase counter-screen; shares compounds with NS3 helicase inh; fluorescent intercalator displacement from DNA, fluorescence; IC50, µM; 120 tested, under 10 active; call rule not given here
Large screens that a line does not name were inactive (follow-up assays come after a bar, where shown). Hits are enriched below; roughly 2.1% of the tested compounds scored in any of these assays. Cut-off read from the data, not from the text of the source, unless noted: active = inhibition above about 37%; inactive = the rest.

O=C(CCN1C(=O)/C(=C/c2cccs2)SC1=S)Nc1cccc(C(=O)O)c1	NS3 helicase inh 36 | NS3 helicase cf 58 | DNA FID counter-2 inactive
Cc1ccc(C(=O)C2=C(O)C(=O)N(Cc3ccco3)C2c2cccc(Cl)c2)o1 (stereo not given)	NS3 helicase inh 74 | NS3 helicase cf 71 | DNA FID counter-2 inactive | DNA FID DR inactive
CCOCCCNC(=O)c1cc2c(=O)n3cccc(C)c3nc2n1C	none (no result: NS3 helicase inh, VIM-2 inhibitor, DNA FID counter-1, IMP-1 inh)
ClCc1csc(N/N=C/c2cccs2)n1	NS3 helicase inh 43 | NS3 helicase cf inactive | DNA FID counter-2 inactive
CCOc1cc(CNCCO)cc(Br)c1OCc1ccccc1Cl	none
Cc1ccc(-c2n[nH]c(=O)c3ccccc23)cc1S(=O)(=O)N(C)C	none
O=C(Nc1ccccc1O)c1cc2cc(Br)ccc2oc1=O	NS3 helicase inh 43 | NS3 helicase cf inactive | DNA FID counter-2 inactive
CS(=O)(=O)CC(=O)Nc1ccc2nc3n(c(=O)c2c1)CCCCC3	none
Nc1nc(-c2ccc(-n3nncc3-c3ccco3)cc2)cs1	none
Cn1c(=S)[nH]c2sc3c(c2c1=O)CCC(C(C)(C)C)C3 (stereo not given)	NS3 helicase inh 43 | NS3 helicase cf inactive | DNA FID counter-2 inactive
CC(=O)Nc1c(-c2ccccc2)c2cc(Br)ccc2[nH]c1=O	none
CC(/C=C1\SC(=S)N(CCCC(=O)Nc2ccc(C(=O)O)c(O)c2)C1=O)=C\c1ccccc1	NS3 helicase inh 73, DNA FID counter-1 39 | NS3 helicase cf 73 | DNA FID counter-2 69
Cc1nc(-c2ccc(-n3nncc3-c3ccco3)cc2)cs1	NS3 helicase inh 56 | NS3 helicase cf inactive | DNA FID counter-2 inactive
Cc1nc([N+](=O)[O-])cn1CC(O)c1ccc(-c2ccccc2)cc1 (stereo not given)	NS3 helicase inh 45 | NS3 helicase cf inactive | DNA FID counter-2 inactive
Cc1ccc(C(=O)C(c2ccccc2)N2Cc3ccccc3C2=N)cc1 (stereo not given)	none
CCOC(=O)c1ccc2c(c1)nc(-c1ccccn1)n2CC	NS3 helicase inh 36 | NS3 helicase cf inactive | DNA FID counter-2 inactive
N#C/C(=C(\O)c1cc(Cl)sc1Cl)c1nc2ccccc2[nH]1	NS3 helicase inh 43 | NS3 helicase cf inactive | DNA FID counter-2 inactive
O=c1c2c(-c3ccco3)csc2nc(SCc2cn3cccnc3n2)n1-c1ccccc1	NS3 helicase inh 62 | NS3 helicase cf 94 | DNA FID counter-2 inactive | DNA FID DR inactive
O=C(Nc1ccon1)c1ccc(S(=O)(=O)N2CCOCC2)cc1	none
O=C(NC1CC1)c1cc(-c2ccco2)nc2ccccc12	NS3 helicase inh 41 | NS3 helicase cf inactive | DNA FID counter-2 inactive
CC1Cc2ccccc2N1C(=O)CN1CCN(Cc2ccccc2)CC1 (stereo not given)	none
CC(=O)NC(c1ccc(Cl)cc1Cl)c1ccc2cccnc2c1O (stereo not given)	NS3 helicase inh 36 | NS3 helicase cf inactive | DNA FID counter-2 inactive
O=C(O)COc1ccccc1C(Nc1cccnc1)c1cc(Cl)c2cccnc2c1O (stereo not given)	NS3 helicase inh 37, UBC9 SUMO inh 77 | NS3 helicase cf 69 | DNA FID counter-2 81
COc1cccc(C(=O)Nc2nnc(S(=O)(=O)Nc3cccc(C)c3)s2)c1	NS3 helicase inh 46 | NS3 helicase cf inactive | DNA FID counter-2 inactive
CC(CC(=O)NC1CCCCC1)S(=O)(=O)c1ccc2c(c1)NC(=O)CO2 (stereo not given)	NS3 helicase inh 38 | NS3 helicase cf inactive | DNA FID counter-2 inactive
Cc1ccc(CCNC(=O)C2CCN(S(=O)(=O)c3cccc4cccnc34)CC2)cc1	none (no result: UBC9 SUMO inh)
CCc1ccc(CNC(=O)c2ccc3nc(C4CCCCC4)oc3c2)nc1	none
Fc1ccc(-c2c[nH]c(=S)n2Cc2ccccc2)cc1	none
COc1cc(NC(=S)N2CCC(C(O)(c3ccccc3)c3ccccc3)CC2)cc(OC)c1	none
Cc1c(C(=O)NNC(=S)Nc2ccc(S(N)(=O)=O)cc2)oc2ccccc12	NS3 helicase inh 38 | NS3 helicase cf inactive | DNA FID counter-2 inactive
CN(C)c1ccc(-c2nn3c(-c4ccccc4Cl)nnc3s2)cc1	none
COc1ccc2[nH]cc(CCNC(=O)Cc3ccc(F)cc3)c2c1	none
CC1CCCC2(C1)NC(=S)c1c(sc3c1CCCC3)N2 (stereo not given)	NS3 helicase inh 36 | NS3 helicase cf inactive | DNA FID counter-2 inactive
FC(F)(F)c1ccc(-c2noc(CN3CCCN(C4CCCCC4)CC3)n2)cc1	none
O=C1NN(c2ccc(Br)cc2)C(=O)/C1=C\c1ccc(O)cc1O	NS3 helicase inh 39 | NS3 helicase cf 58 | DNA FID counter-2 inactive
COc1ccccc1NC(=O)c1cc2cc(Br)ccc2cc1O	none | NS3 helicase cf 87 | DNA FID counter-2 inactive | DNA FID DR inactive
Cc1ccc(C(=O)C2=C(O)C(=O)N(Cc3cccnc3)C2c2ccc(N(C)C)cc2)o1 (stereo not given)	none
Cc1cc(C(=O)Cn2c(CO)nc3ccccc32)c(C)n1C	none
O=C(Nc1ccccc1)C(=O)Nc1cccnc1	none
O=C(NCCN1C(=O)S/C(=C\c2cccnc2)C1=O)c1cc(S(=O)(=O)N2CCOCC2)ccc1F	none
Cc1ccccc1CN1CCc2c(OCC(=O)N3CCCc4ccccc43)cccc2C1=O	NS3 helicase inh 75 | NS3 helicase cf inactive | DNA FID counter-2 inactive
COc1cc(OC)cc(C(=O)N[C@H](C(=O)Nc2cc(F)ccc2C)C(C)C)c1	none
Cc1ccccc1CN1C(=O)CS/C1=N/N=C/c1ccco1	NS3 helicase inh 45 | NS3 helicase cf inactive | DNA FID counter-2 inactive
Cc1ccc(C(=O)O)cc1-c1ccc(/C=C2\SC(=O)N(CC(=O)Nc3ccccc3)C2=O)o1	NS3 helicase inh 38, UBC9 SUMO inh 85 | NS3 helicase cf 78 | DNA FID counter-2 inactive | DNA FID DR inactive
CN(C)S(=O)(=O)c1ccc(C(=O)N2CC(=O)Nc3ccc(F)cc3C2c2ccc(F)cc2)cc1 (stereo not given)	none
O=c1cc(-c2ccco2)nc(SCc2cccc(Cl)c2)[nH]1	NS3 helicase inh 45 | NS3 helicase cf inactive | DNA FID counter-2 inactive
Cn1c(SCc2n[nH]c(=S)n2-c2ccccc2)nnc1-c1ccccc1	NS3 helicase inh 47 | NS3 helicase cf inactive | DNA FID counter-2 inactive
O=C(COC(=O)c1c2c(nc3ccccc13)CCCC2)c1cccs1	NS3 helicase inh 41 | NS3 helicase cf inactive | DNA FID counter-2 inactive

Screens: PubChem BioAssay, several laboratories
